Data published in ChEMBL document CHEMBL2086296, “Synthesis of novel quinoline-2-one based chalcones of potential anti-tumor activity” (Eur J Med Chem, 2012).

Legend:
[1] = system: MDA-MB-435; assay: Cytotoxicity against human MDA-MB-435 cells after 24 hrs by SRB assay; assay type: cell-based; settings: mda-mb-435, 24 h
How it was run: (§1)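 NCI 60-cell screen. Cells grown in RPMI 1640 with 5% FBS and 2 mM L-glutamine, seeded at 5,000–40,000 cells/well, preincubated 24 h at 37 °C in 5% CO2. Drug stock in DMSO, diluted in medium with gentamicin; five final concentrations, 100, 10, 1.0, 0.1 and […]. Time-zero plates were TCA-fixed. Protein read by SRB staining; GI50, TGI and LC50 taken relative to time-zero.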

[2] = system: HOP-62; assay: Cytotoxicity against human HOP62 cells after 24 hrs by SRB assay; assay type: cell-based; settings: hop-62, 24 h; how it was run: as §1
[3] = system: SW-620; assay: Cytotoxicity against human SW620 cells after 24 hrs by SRB assay; assay type: functional; settings: SW-620, 24 h
How it was run: (§2)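 NCI 60-cell screen. Cells are grown in RPMI 1640 with 5% FBS and 2 mM L-glutamine and seeded at 5,000–40,000 cells/well according to doubling time. They are preincubated 24 h at 37 °C in 5% CO2, and Tz plates are TCA-fixed at drug addition. Drug stock is in DMSO, diluted in medium with gentamicin, and tested at five concentrations (100, 10, 1.0, 0.1, […]). Protein is read by SRB staining. GI50, TGI and LC50 are derived relative to time-zero and control wells.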

[4] = system: HT-29; assay: Cytotoxicity against human HT-29 cells after 24 hrs by SRB assay; assay type: cell-based; settings: ht-29, 24 h; how it was run: as §1
[5] = system: NCI-H522; assay: Cytotoxicity against human NCI-H522 cells after 24 hrs by SRB assay; assay type: cell-based; settings: nci-h522, 24 h; how it was run: as §1
[6] = system: EKVX; assay: Cytotoxicity against human EKVX cells after 24 hrs by SRB assay; assay type: cell-based; how it was run: as §1
[7] = system: SF-268; assay: Cytotoxicity against human SF268 cells after 24 hrs by SRB assay; assay type: functional; settings: SF-268, 24 h
How it was run: (§3)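 NCI 60-line screen. Cells in RPMI 1640 with 5% FBS and 2 mM L-glutamine, seeded at 5,000–40,000 cells/well by doubling time, then incubated 24 h at 37 °C, 5% CO2 before dosing. Time-zero plates fixed with TCA at drug addition. DMSO stocks diluted in medium with gentamicin to five concentrations, […]. Protein read by SRB staining. GI50, TGI and LC50 derived relative to control and time-zero.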

[8] = system: RPMI-8226; assay: Cytotoxicity against human RPMI8226 cells after 24 hrs by SRB assay; assay type: cell-based; settings: rpmi-8226, 24 h; how it was run: as §1
[9] = system: MDA-MB-468; assay: (§4) Cytotoxicity against human MDA-MB-468 cells after 24 hrs by SRB assay; assay type: cell-based; settings: mda-mb-468, 24 h; how it was run: as §1
[10] = system: U-251; assay: Cytotoxicity against human U251 cells after 24 hrs by SRB assay; assay type: functional; settings: U-251, 24 h; how it was run: as §2
[11] = system: DU-145; assay: Cytotoxicity against human DU145 cells after 24 hrs by SRB assay; assay type: functional; settings: DU-145, 24 h; how it was run: as §3
[12] = system: TK-10; assay: Cytotoxicity against human TK10 cells after 24 hrs by SRB assay; assay type: cell-based; settings: tk-10, 24 h
How it was run: (§5)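 NCI 60-cell-line screen: cells grown in RPMI 1640 with 5% FBS and 2 mM L-glutamine, seeded at 5,000–40,000 cells/well by doubling time, and preincubated 24 h at 37 °C in 5% CO2. Time-zero plates were TCA-fixed. DMSO stocks were diluted in medium with gentamicin to five concentrations (100, 10, 1.0, 0.1, […]). Protein was read by SRB, and GI50, TGI and LC50 were derived against time-zero.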

[13] = system: SNB-19; assay: (§6) Cytotoxicity against human SNB19 cells after 24 hrs by SRB assay; assay type: cell-based; settings: snb-19, 24 h; how it was run: as §5
[14] = system: KM12; assay: Cytotoxicity against human KM12 cells after 24 hrs by SRB assay; assay type: functional; settings: KM12, 24 h; how it was run: as §3
[15] = system: NCI/ADR-RES; assay: (§7) Cytotoxicity against human NCI/ADR-RES cells after 24 hrs by SRB assay; assay type: functional; how it was run: as §3
[16] = system: SR; assay: (§8) Cytotoxicity against human SR cells after 24 hrs by SRB assay; assay type: cell-based; how it was run: as §5
[17] = system: SNB-19; assay: as §6; assay type: functional; settings: SNB-19, 24 h; how it was run: as §2
[18] = system: HOP-92; assay: Cytotoxicity against human HOP92 cells after 24 hrs by SRB assay; assay type: functional; settings: HOP-92, 24 h; how it was run: as §3
[19] = system: OVCAR-5; assay: Cytotoxicity against human OVCAR5 cells after 24 hrs by SRB assay; assay type: functional; settings: OVCAR-5, 24 h; how it was run: as §3
[20] = system: NCI-H226; assay: Cytotoxicity against human NCI-H226 cells after 24 hrs by SRB assay; assay type: functional; settings: NCI-H226, 24 h; how it was run: as §3
[21] = system: LOX IMVI; assay: Cytotoxicity against human LOXIMVI cells after 24 hrs by SRB assay; assay type: cell-based; how it was run: as §1
[22] = system: BT-549; assay: Cytotoxicity against human BT549 cells after 24 hrs by SRB assay; assay type: functional; settings: BT-549, 24 h; how it was run: as §3
[23] = system: SR; assay: as §8; assay type: functional; how it was run: as §2
[24] = system: HCC 2998; assay: Cytotoxicity against human HCC2998 cells after 24 hrs by SRB assay; assay type: cell-based; settings: hcc 2998, 24 h; how it was run: as §1
[25] = system: MOLT-4; assay: Cytotoxicity against human MOLT4 cells after 24 hrs by SRB assay; assay type: functional; settings: MOLT-4, 24 h; how it was run: as §3
[26] = system: HCT-15; assay: Cytotoxicity against human HCT15 cells after 24 hrs by SRB assay; assay type: cell-based; settings: hct-15, 24 h; how it was run: as §1
[27] = system: SNB-75; assay: Cytotoxicity against human SNB75 cells after 24 hrs by SRB assay; assay type: functional; settings: SNB-75, 24 h; how it was run: as §2
[28] = system: NCI/ADR-RES; assay: as §7; assay type: cell-based; how it was run: as §1
[29] = system: MDA-MB-468; assay: as §4; assay type: functional; settings: MDA-MB-468, 24 h; how it was run: as §3
[30] = system: RXF 393; assay: (§9) Cytotoxicity against human RXF393 cells after 24 hrs by SRB assay; assay type: cell-based; settings: rxf 393, 24 h; how it was run: as §1
[31] = system: CCRF-CEM; assay: Cytotoxicity against human CCRF-CEM cells after 24 hrs by SRB assay; assay type: functional; how it was run: as §3
[32] = system: RXF 393; assay: as §9; assay type: functional; settings: RXF 393, 24 h; how it was run: as §3
[33] = system: A549; assay: Cytotoxicity against human A549 cells after 24 hrs by SRB assay; assay type: cell-based; settings: a549, 24 h; how it was run: as §1
[34] = system: SK-MEL-5; assay: Cytotoxicity against human SK-MEL-5 cells after 24 hrs by SRB assay; assay type: functional; settings: SK-MEL-5, 24 h; how it was run: as §3
[35] = system: T47D; assay: Cytotoxicity against human T47D cells after 24 hrs by SRB assay; assay type: cell-based; how it was run: as §5
[36] = system: NCI-H460; assay: Cytotoxicity against human NCI-H460 cells after 24 hrs by SRB assay; assay type: functional; settings: NCI-H460, 24 h; how it was run: as §3
[37] = system: ACHN; assay: Cytotoxicity against human ACHN cells after 24 hrs by SRB assay; assay type: functional; how it was run: as §3

O=C(/C=C/c1cc2ccccc2[nH]c1=O)c1ccc(Cl)cc1
LC50 [1]: > 100 µM | LC50 [2]: > 100 µM | GI50 [3]: 3.38 µM | TGI [3]: 12.1 µM | LC50 [4]: > 100 µM | LC50 [5]: 47.2 µM | LC50 [6]: > 100 µM | GI50 [7]: 7.15 µM | TGI [7]: 63.1 µM | LC50 [8]: > 100 µM | LC50 [9]: 53.2 µM | GI50 [10]: 2.52 µM | TGI [10]: 11.4 µM | GI50 [11]: 4.08 µM | TGI [11]: 48.9 µM | LC50 [12]: 75.8 µM | LC50 [13]: > 100 µM | GI50 [14]: 3.23 µM | TGI [14]: 16.3 µM | GI50 [15]: 4 µM | TGI [15]: 23.6 µM | LC50 [16]: > 100 µM | GI50 [17]: 5.11 µM | TGI [17]: > 100 µM | GI50 [18]: 5.74 µM | TGI [18]: 50.5 µM | GI50 [19]: 12.7 µM | TGI [19]: 97 µM | GI50 [20]: 11.6 µM | TGI [20]: 38.9 µM | LC50 [21]: > 100 µM | GI50 [22]: 3.86 µM | TGI [22]: 17.1 µM | GI50 [23]: 1.71 µM | TGI [23]: 19.1 µM | LC50 [24]: 59.6 µM | GI50 [25]: 3.11 µM | TGI [25]: > 100 µM | LC50 [26]: > 100 µM | GI50 [27]: 6.21 µM | TGI [27]: 48.8 µM | LC50 [28]: > 100 µM | GI50 [29]: 2.96 µM | TGI [29]: 9.88 µM | LC50 [30]: > 100 µM | GI50 [31]: 3.5 µM | TGI [31]: > 100 µM | GI50 [32]: 4.32 µM | TGI [32]: 29.9 µM | LC50 [33]: > 100 µM | GI50 [34]: 18.9 µM | TGI [34]: > 100 µM | LC50 [35]: > 100 µM | GI50 [36]: 3.99 µM | TGI [36]: 18.9 µM | GI50 [37]: 7.27 µM | TGI [37]: 27.4 µM
